According to PubChem BioAssay:
Unmarked numbers belong to inactive results. The source made the active and inactive calls.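 Rule for the calls, unless noted: active = growth inhibition above 25% in both replicates, a cutoff set 3 SD above the mean; inconclusive = above 25% in only one replicate; inactive = the rest.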

Assay: S. cerevisiae growth inhibition in permissive medium (OD615), pilot counter-assay for S. cerevisiae lifespan shortening project, permissive growth control (AID 705)
Conditions: OD615, 24 h, at 10 µM, stronger effect = higher value
Method in brief: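 Material: engineered DeaD yeast; compound dosing: one dose 10 µM, DMSO 0.25% final; measure: yeast growth inhibition indicated by reduced 24 h OD615; detection: OD615 turbidity read; incubation: cells pre-grown 4 h, then 24 h compound exposure, 30 °C humidified; medium: permissive synthetic complete medium with raffinose and galactose carbon sources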

Q: For `CCOC(=O)Cn1c(=O)oc2cc(S(=O)(=O)NCc3ccccn3)ccc21`, which growth inhibition is on record?
A: -14%

Q: With `CCOC(=O)C1C(C)N=C2SCC(=O)N2C1c1cccc(Br)c1` (stereo not given) as the compound, how does the growth inhibition read?
A: 9.43%

Q: Which growth inhibition does the source give for `CN1CCN(c2cc3c(c4c2[nH]c2ccccc24)C(=O)CC(C)(C)C3)CC1` here?
A: -15.3%

Q: Which growth inhibition does the source give for `Cc1cc(/C=N/n2cnnc2)c(C)n1-c1ccc(C(=O)O)cc1` here?
A: 5.52%

Q: With `O=C(CSc1cn(Cc2ccccc2)c2ccccc12)Nc1nccs1` as the compound, how does the growth inhibition read?
A: -7.55%

Q: Which growth inhibition does the source give for `CCOC(=O)CN1Cc2cccc(C(=O)O)c2C1=O` here?
A: -13.8%

Q: Which growth inhibition does the source give for `CCOC(=O)C1CCCN(C(=O)c2ccc(CNc3c(N4CCC(C)CC4)c(=O)c3=O)cc2)C1` (stereo not given) here?
A: -16.1%

Q: Which growth inhibition does the source give for `O=C1C(Cl)=C(N2CCCCCC2)C(=O)N1c1ccccc1` here?
A: -12.4%

Q: For `O=C(Nc1c(C(=O)O)oc2ccc(Br)cc12)c1ccccc1`, which growth inhibition is on record?
A: -34%

Q: Which growth inhibition does the source give for `CC1(C)CC(=O)C2(CC3=C(CC(C)(C)CC3=O)O2)C(=O)C1` here?
A: -4.3%

Q: Which growth inhibition does the source give for `CCCn1nc(NC(=O)CC(C)C)c2cc3ccccc3nc21` here?
A: -14.6%

Q: For `Cc1ccc(C2=[N+]([O-])C3(CCCCC/C3=N\O)N(O)C2(C)C)o1` (stereo not given), which growth inhibition is on record?
A: -1.35%

Q: For `COc1ccc(-c2nc(CS(=O)CC(=O)NCC3CCCO3)c(C)o2)cc1` (stereo not given), which growth inhibition is on record?
A: -7.51%

Q: For `CN(C(=O)c1ccc2c(c1)OCO2)C1(C(=O)NC2CCCCC2)CCCCC1`, which growth inhibition is on record?
A: -8.36%

Q: With `CCn1c(=O)cc(OCC(=O)N2CCc3ccccc32)c2ccccc21` as the compound, how does the growth inhibition read?
A: -19%

Q: For `Cn1c(=O)[nH]c(=O)c2[nH]c(CN3CCN(Cc4ccccc4)CC3)nc21`, which growth inhibition is on record?
A: -9.19%

Q: With `CCCCOC(=O)Cc1c(O)c2ccccc2[nH]c1=O` as the compound, how does the growth inhibition read?
A: 10.9%

Q: For `CCOc1ccc(S(=O)(=O)Nc2ccccc2C(=O)NCC2CCCO2)cc1` (stereo not given), which growth inhibition is on record?
A: -13%

Q: With `O=C1C(Cl)=C(NCC2CCCO2)C(=O)N1C1CCCCC1` (stereo not given) as the compound, how does the growth inhibition read?
A: -2.76%

Q: For `CC1=C(C(=O)N2CCOCC2)C(c2cccs2)NC(=O)N1` (stereo not given), which growth inhibition is on record?
A: 1.45%

Q: For `CCC1CCCCN1C(=O)CSc1nnc(-c2ccc(Cl)cc2)o1` (stereo not given), which growth inhibition is on record?
A: 0.365%

Q: Which growth inhibition does the source give for `COC(=O)CN1C(=O)C(O)(CC(=O)c2cccc(Br)c2)c2ccccc21` (stereo not given) here?
A: -6.81%

Q: For `O=P(O)(CCc1ccccn1)CN1CCOCC1`, which growth inhibition is on record?
A: -17.5%

Q: For `O=C(NCc1cccnc1)NC1(C(F)(F)F)Oc2ccc(Cl)cc2O1` (stereo not given), which growth inhibition is on record?
A: -2.96%

Q: Which growth inhibition does the source give for `CN(C)C(C(=O)NC1CCCCC1)c1ccc(Cl)cc1` (stereo not given) here?
A: -5.65%

Q: For `COc1ccc(C)cc1NC(=O)C1CCCN(S(=O)(=O)c2c(C)noc2/C=C/N(C)C)C1` (stereo not given), which growth inhibition is on record?
A: -4.98%

Q: With `COc1ccc(S(=O)(=O)Nc2ccc3c(c2)OCO3)cc1C(=O)O` as the compound, how does the growth inhibition read?
A: -4.6%

Q: With `O=C(Nc1nnc(C2CC2)s1)c1cc(-c2ccccc2)nn1-c1ccccc1` as the compound, how does the growth inhibition read?
A: 2.87%

Q: Which growth inhibition does the source give for `O=C(Oc1cccnc1)c1cccc(Cl)c1` here?
A: 6.51%

Q: For `COc1ccc(N2CCN(C(=O)c3ccc4nc(N5CCCCC5)sc4c3)CC2)cc1`, which growth inhibition is on record?
A: 9.87%

Q: With `O=C(Cn1cc2c(n1)CCCC2)Nc1ccccc1Br` as the compound, how does the growth inhibition read?
A: -13%

Q: With `CCCN(CC1CC1)S(=O)(=O)c1ccc(S(N)(=O)=O)cc1` as the compound, how does the growth inhibition read?
A: -8.54%

Q: For `Fc1ccccc1N1CCN(C2CCN(Cc3c[nH]c4ccccc34)CC2)CC1`, which growth inhibition is on record?
A: -1.12%

Q: Which growth inhibition does the source give for `COc1ccccc1NC(=O)C1=C(C)Nc2nc(-c3cccs3)nn2C1c1cccnc1` (stereo not given) here?
A: -13.7%

Q: Which growth inhibition does the source give for `COc1ccccc1NC1C=CS(=O)(=O)C1` (stereo not given) here?
A: -1.03%

Q: With `COc1ccc(C2(C(=O)NCCCN(C)C)CCOCC2)cc1` as the compound, how does the growth inhibition read?
A: -19.3%

Q: With `COc1ccccc1C1NC(=O)NC(C)=C1C(=O)Nc1cccc(C)c1C` (stereo not given) as the compound, how does the growth inhibition read?
A: -5.33%

Q: Which growth inhibition does the source give for `CCCCSCc1[nH]c(=O)[nH]c1C(=O)CCCCC(=O)OCC` here?
A: -12.8%

Q: Which growth inhibition does the source give for `Cn1cc(S(=O)(=O)N2CCN(Cc3ccccc3)CC2)c(=O)n(C)c1=O` here?
A: -11.9%

Q: With `CCOc1ccc(S(=O)(=O)n2ccnc2)c2ccccc12` as the compound, how does the growth inhibition read?
A: -2.9%

Assay: S. cerevisiae growth inhibition in restrictive medium, OD615, pilot screen, restrictive growth control, yeast lifespan reduction project (AID 706;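 active = growth inhibition above a set limit, 3 SD over mean compound inhibition, in both replicates, cut at about 43% in these data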;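 note: modified DeaD lifespan yeast strain shifted to restrictive glucose medium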)
Conditions: OD615, 48 h, at 10 µM, stronger effect = higher value
Method in brief: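 material = engineered S. cerevisiae DeaD strain | medium = glucose-based CSMM-D restrictive medium | times = 4 h pre-incubation, 48 h exposure at 30 °C | technique = OD615 absorbance reading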

Q: For `CCOC(=O)Cn1c(=O)oc2cc(S(=O)(=O)NCc3ccccn3)ccc21`, which growth inhibition is on record?
A: -21.4%

Q: Which growth inhibition does the source give for `CCOC(=O)C1C(C)N=C2SCC(=O)N2C1c1cccc(Br)c1` (stereo not given) here?
A: 51.2% (active)

Q: Which growth inhibition does the source give for `CN1CCN(c2cc3c(c4c2[nH]c2ccccc24)C(=O)CC(C)(C)C3)CC1` here?
A: 4.61%

Q: With `Cc1cc(/C=N/n2cnnc2)c(C)n1-c1ccc(C(=O)O)cc1` as the compound, how does the growth inhibition read?
A: -2.69%

Q: For `O=C(CSc1cn(Cc2ccccc2)c2ccccc12)Nc1nccs1`, which growth inhibition is on record?
A: 3.57%

Q: For `CCOC(=O)CN1Cc2cccc(C(=O)O)c2C1=O`, which growth inhibition is on record?
A: -18.1%

Q: With `CCOC(=O)C1CCCN(C(=O)c2ccc(CNc3c(N4CCC(C)CC4)c(=O)c3=O)cc2)C1` (stereo not given) as the compound, how does the growth inhibition read?
A: -24.3%

Q: With `O=C1C(Cl)=C(N2CCCCCC2)C(=O)N1c1ccccc1` as the compound, how does the growth inhibition read?
A: -16.4%

Q: Which growth inhibition does the source give for `O=C(Nc1c(C(=O)O)oc2ccc(Br)cc12)c1ccccc1` here?
A: 2.99%

Q: With `CC1(C)CC(=O)C2(CC3=C(CC(C)(C)CC3=O)O2)C(=O)C1` as the compound, how does the growth inhibition read?
A: 0.72%

Q: For `CCCn1nc(NC(=O)CC(C)C)c2cc3ccccc3nc21`, which growth inhibition is on record?
A: -11.4%

Q: Which growth inhibition does the source give for `Cc1ccc(C2=[N+]([O-])C3(CCCCC/C3=N\O)N(O)C2(C)C)o1` (stereo not given) here?
A: -2.15%

Q: With `COc1ccc(-c2nc(CS(=O)CC(=O)NCC3CCCO3)c(C)o2)cc1` (stereo not given) as the compound, how does the growth inhibition read?
A: 15.5%

Q: With `CN(C(=O)c1ccc2c(c1)OCO2)C1(C(=O)NC2CCCCC2)CCCCC1` as the compound, how does the growth inhibition read?
A: 0.39%

Q: Which growth inhibition does the source give for `CCn1c(=O)cc(OCC(=O)N2CCc3ccccc32)c2ccccc21` here?
A: -15.4%

Q: With `Cn1c(=O)[nH]c(=O)c2[nH]c(CN3CCN(Cc4ccccc4)CC3)nc21` as the compound, how does the growth inhibition read?
A: -10%

Q: Which growth inhibition does the source give for `CCCCOC(=O)Cc1c(O)c2ccccc2[nH]c1=O` here?
A: 12.5%

Q: Which growth inhibition does the source give for `CCOc1ccc(S(=O)(=O)Nc2ccccc2C(=O)NCC2CCCO2)cc1` (stereo not given) here?
A: -16.7%

Q: With `O=C1C(Cl)=C(NCC2CCCO2)C(=O)N1C1CCCCC1` (stereo not given) as the compound, how does the growth inhibition read?
A: 8.66%

Q: With `CC1=C(C(=O)N2CCOCC2)C(c2cccs2)NC(=O)N1` (stereo not given) as the compound, how does the growth inhibition read?
A: -1.81%

Q: With `CCC1CCCCN1C(=O)CSc1nnc(-c2ccc(Cl)cc2)o1` (stereo not given) as the compound, how does the growth inhibition read?
A: -5.16%

Q: Which growth inhibition does the source give for `COC(=O)CN1C(=O)C(O)(CC(=O)c2cccc(Br)c2)c2ccccc21` (stereo not given) here?
A: -10.7%

Q: Which growth inhibition does the source give for `O=P(O)(CCc1ccccn1)CN1CCOCC1` here?
A: -15.6%

Q: With `O=C(NCc1cccnc1)NC1(C(F)(F)F)Oc2ccc(Cl)cc2O1` (stereo not given) as the compound, how does the growth inhibition read?
A: -8.97%

Q: With `CN(C)C(C(=O)NC1CCCCC1)c1ccc(Cl)cc1` (stereo not given) as the compound, how does the growth inhibition read?
A: -17.6%

Q: With `COc1ccc(C)cc1NC(=O)C1CCCN(S(=O)(=O)c2c(C)noc2/C=C/N(C)C)C1` (stereo not given) as the compound, how does the growth inhibition read?
A: 3.38%

Q: For `COc1ccc(S(=O)(=O)Nc2ccc3c(c2)OCO3)cc1C(=O)O`, which growth inhibition is on record?
A: -5.47%

Q: Which growth inhibition does the source give for `O=C(Nc1nnc(C2CC2)s1)c1cc(-c2ccccc2)nn1-c1ccccc1` here?
A: 30.2%

Q: With `O=C(Oc1cccnc1)c1cccc(Cl)c1` as the compound, how does the growth inhibition read?
A: 20.1%

Q: For `COc1ccc(N2CCN(C(=O)c3ccc4nc(N5CCCCC5)sc4c3)CC2)cc1`, which growth inhibition is on record?
A: 6.32%

Q: For `O=C(Cn1cc2c(n1)CCCC2)Nc1ccccc1Br`, which growth inhibition is on record?
A: -9.29%

Q: For `CCCN(CC1CC1)S(=O)(=O)c1ccc(S(N)(=O)=O)cc1`, which growth inhibition is on record?
A: 0.87%

Q: Which growth inhibition does the source give for `Fc1ccccc1N1CCN(C2CCN(Cc3c[nH]c4ccccc34)CC2)CC1` here?
A: 2.13%

Q: With `COc1ccccc1NC(=O)C1=C(C)Nc2nc(-c3cccs3)nn2C1c1cccnc1` (stereo not given) as the compound, how does the growth inhibition read?
A: -9.57%

Q: Which growth inhibition does the source give for `COc1ccccc1NC1C=CS(=O)(=O)C1` (stereo not given) here?
A: 0.12%

Q: Which growth inhibition does the source give for `COc1ccc(C2(C(=O)NCCCN(C)C)CCOCC2)cc1` here?
A: -23.9%

Q: For `COc1ccccc1C1NC(=O)NC(C)=C1C(=O)Nc1cccc(C)c1C` (stereo not given), which growth inhibition is on record?
A: -10.3%

Q: With `CCCCSCc1[nH]c(=O)[nH]c1C(=O)CCCCC(=O)OCC` as the compound, how does the growth inhibition read?
A: -1.29%

Q: Which growth inhibition does the source give for `Cn1cc(S(=O)(=O)N2CCN(Cc3ccccc3)CC2)c(=O)n(C)c1=O` here?
A: -10.5%

Q: For `CCOc1ccc(S(=O)(=O)n2ccnc2)c2ccccc12`, which growth inhibition is on record?
A: 0.2%
